From ChEMBL document CHEMBL1138785, “Stereoselective synthesis of sugar-modified enyne analogues of adenosine and uridine. Interaction with S-adenosyl-L-homocysteine hydrolase and antiviral and cytotoxic effects” (J Med Chem, 2004)
pEC50, pIC50, pKi: −log10 of the molar value.

Columns and labels:
Cytomegalovirus [1] = assay: Activity against CMV (AD-169 strain) was determined; assay type: functional, organism-based; settings: Human betaherpesvirus 5
Method in brief: (§1)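 Human embryonic lung (HEL) cell cultures infected with human cytomegalovirus, AD-169 or Davis strain. The read-out is the 50% effective concentration (EC50). Cytotoxicity was measured in the same cells as the 50% cytotoxic concentration (CC50).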

HeLa [2] = assay: Minimum inhibitory concentration required to inhibit Coxsackie B4 virus; assay type: functional; settings: Homo sapiens
Method in brief: (§2)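 HeLa cell cultures infected with vesicular stomatitis virus, Coxsackie B4 virus or respiratory syncytial virus. The read-out is the minimum inhibitory concentration (MIC), with compounds tested up to 100 or 700 μM.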

HeLa [3] = assay: Minimum inhibitory concentration required to inhibit vesicular stomatitis virus; assay type: functional; settings: Homo sapiens; method in brief: as §2
HeLa [4] = assay: Minimum inhibitory concentration required to inhibit respiratory syncytial virus; assay type: functional; settings: Homo sapiens; method in brief: as §2
Cytomegalovirus [5] = assay: Activity against CMV (Davis strain) was determined; assay type: functional, organism-based; settings: Human betaherpesvirus 5; method in brief: as §1
Adenosylhomocysteinase [6] = molecular target: T1, Adenosylhomocysteinase (Homo sapiens, UniProt P23526); assay: Inhibition of recombinant Placental Adenosylhomocysteinase
Target sequence in this assay (P23526 whole entry): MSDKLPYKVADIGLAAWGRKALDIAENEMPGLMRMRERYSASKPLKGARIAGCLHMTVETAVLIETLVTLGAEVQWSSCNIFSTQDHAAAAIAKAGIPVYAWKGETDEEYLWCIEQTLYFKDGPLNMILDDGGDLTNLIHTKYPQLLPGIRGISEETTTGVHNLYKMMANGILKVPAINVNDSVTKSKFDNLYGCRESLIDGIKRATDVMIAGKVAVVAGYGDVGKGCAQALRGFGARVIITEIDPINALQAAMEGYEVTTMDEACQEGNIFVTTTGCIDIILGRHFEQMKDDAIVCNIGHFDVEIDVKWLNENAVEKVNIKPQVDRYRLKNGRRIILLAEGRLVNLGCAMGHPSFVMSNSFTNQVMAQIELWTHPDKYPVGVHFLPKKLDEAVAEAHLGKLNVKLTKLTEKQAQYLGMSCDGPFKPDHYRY

[7] = Minimum cytotoxic concentration was determined; settings: human
Method in brief: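 Human embryonic lung (HEL) cell cultures, run alongside the CMV (AD-169, Davis) and VZV (OKA, 07/1) antiviral tests. Minimum cytotoxic concentration is the lowest compound level that causes cytotoxicity.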

Adenosylhomocysteinase [8] = molecular target: T1, Adenosylhomocysteinase
Target sequence in this assay (P23526 2-432 limits assumed): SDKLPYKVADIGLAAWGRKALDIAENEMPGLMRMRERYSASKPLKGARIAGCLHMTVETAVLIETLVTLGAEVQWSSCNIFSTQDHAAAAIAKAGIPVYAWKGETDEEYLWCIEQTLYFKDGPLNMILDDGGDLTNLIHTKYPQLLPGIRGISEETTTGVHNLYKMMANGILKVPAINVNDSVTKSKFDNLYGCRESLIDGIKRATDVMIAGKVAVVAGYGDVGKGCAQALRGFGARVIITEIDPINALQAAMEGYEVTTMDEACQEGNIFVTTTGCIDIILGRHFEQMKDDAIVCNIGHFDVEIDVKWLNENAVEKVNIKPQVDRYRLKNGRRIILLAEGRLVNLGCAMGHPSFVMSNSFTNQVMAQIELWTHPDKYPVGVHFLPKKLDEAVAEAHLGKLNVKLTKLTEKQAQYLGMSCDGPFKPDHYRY

MT4 = assay: Ratio of cytotoxicity to antiviral activity was determined; assay type: functional, Homo sapiens
Method in brief: (§3)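 MT-4 cells infected with HIV-1 (strain IIIB) or HIV-2 (strain ROD), with viability read by MTT. The read-out is the 50% inhibitory concentration (IC50). CC50 was measured in MT-4 cells, and the selectivity index was calculated as CC50/IC50.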

[9] = tested on: Human immunodeficiency virus 2; assay: Inhibition concentration required to inhibit ROD strain was determined by MT-4/MTT assay; assay type: functional, organism-based; method in brief: as §3
Adenosylhomocysteinase [10] = molecular target: T1, Adenosylhomocysteinase; assay: Inhibition of recombinant human placental AdoHcy hydrolase
Method in brief: (§4)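 Recombinant enzyme (2.5 μg) preincubated with inhibitor at 0–200 μM for 0–20 min at 37 °C in 50 mM potassium phosphate, pH 7.2, 1 mM EDTA. Residual synthetic-direction activity was measured with 1 mM Ado and 1 mM Hcy for 1 min at 37 °C, stopped with HClO4, and AdoHcy quantified by reversed-phase HPLC at 258 nm. Ki and kinact came from fitting kobs = kinact[I]/(Ki+[I]).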
Target sequence in this assay (P23526 whole entry): as the sequence (P23526 whole entry) above

[11] = tested on: Human immunodeficiency virus 1; assay: Inhibition concentration required to inhibit HIV-IIIB was determined by MT-4/MTT assay; assay type: functional, organism-based; method in brief: as §3
[12] = tested on: Human immunodeficiency virus 1; assay: Inhibition concentration required to inhibit HIV-1 was determined by MT-4/MTT assay; assay type: functional, organism-based; method in brief: as §3
[13] = tested on: Human immunodeficiency virus 2; assay: Inhibition concentration required to inhibit HIV-2 was determined by MT-4/MTT assay; assay type: functional, organism-based; method in brief: as §3
Adenosylhomocysteinase [14] = molecular target: T1, Adenosylhomocysteinase; assay: Rate at which the compound inactivates human placental AdoHcy hydrolase enzyme was determined; assay type: functional; method in brief: as §4
Target sequence in this assay (P23526 2-432 limits assumed): as the sequence (P23526 2-432 limits assumed) above

SMILES	pEC50 (Cytomegalovirus [1])	MIC (HeLa [2])	MIC (HeLa [3])	MIC (HeLa [4])	pEC50 (Cytomegalovirus [5])	pKi (Adenosylhomocysteinase [6])	MCC [7]	K inact (Adenosylhomocysteinase [8])	CC50/IC50 (MT4)	pIC50 [9]	pKi (Adenosylhomocysteinase [10])	pIC50 [11]	pIC50 [12]	pIC50 [13]	K inact (Adenosylhomocysteinase [14])
C#C/C=C/[C@H]1OC(n2cnc3c(N)ncnc32)[C@H](O)[C@@H]1O (some centres not stated)	4.30	> 100 µM	> 100 µM	> 100 µM	4.52	6.26	≥ 350 µM	2.57 min⁻¹							
C#C/C=C\[C@H]1OC(n2ccc(=O)[nH]c2=O)[C@H](O)[C@@H]1O (some centres not stated)		> 100 µM	> 100 µM	> 100 µM			≥ 350 µM		7						
C#C/C=C/[C@H]1OC(n2ccc(=O)[nH]c2=O)[C@H](O)[C@@H]1O (some centres not stated)		> 700 µM	> 700 µM	> 700 µM			≥ 350 µM								
CCOC(=O)/C=C\C#C[C@H]1OC(n2cnc3c(N)ncnc32)[C@H](O)[C@@H]1O (some centres not stated)							≥ 11 µM								
C#C/C=C\[C@H]1OC(n2cnc3c(N)ncnc32)[C@H](O)[C@@H]1O (some centres not stated)		> 700 µM	> 700 µM	> 700 µM			≥ 350 µM								
Nc1ncnc2c1ncn2C1O[C@H](/C=C/C#CI)[C@@H](O)[C@H]1O (some centres not stated)		> 100 µM	> 100 µM	> 100 µM			≥ 50 µM		7	5.96	3.93	5.96	5.96	5.96	1.49 min⁻¹
O=c1ccn(C2O[C@H](/C=C/C#CI)[C@@H](O)[C@H]2O)c(=O)[nH]1 (some centres not stated)		> 100 µM	> 100 µM	> 100 µM			≥ 50 µM		3	5.74		5.74	5.74	5.74	
